Results taken from ChEMBL document CHEMBL1154670, “Azaindole hydroxamic acids are potent HIV-1 integrase inhibitors” (J Med Chem, 2009).

Columns and labels:
[1] = target: Human immunodeficiency virus type 1 integrase (Human immunodeficiency virus 1, UniProt Q7ZJM1); experiment: Inhibition of HIV1 integrase expressed in Escherichia coli assessed as strand transfer activity by scintillation proximity assay
Summary of the method: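 His6-tagged full-length HIV-1 IN (mutant) was preincubated 15 min at 22 °C with biotinylated U5 LTR donor DNA on streptavidin SPA beads, then [3H]-thymidine target DNA was added. Final: 2 pmol donor, 246 nM IN, 50 nM target, pH 7.2 MOPS, 4 mM MgCl2, 1% DMSO. Ran 50 min at 37 °C, stopped with EDTA/NaOH/CsCl, quench-corrected counts. IC50 from 4-parameter logistic fit, 2-3 replicates per concentration.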

[2] = system: Human immunodeficiency virus 1; experiment: Antiviral activity against HIV1 RF in human CEM-SS cells assessed inhibition of virus-induced cytopathic effect by XTT assay; format: functional, organism-based; conditions: Human immunodeficiency virus 1, RF
Summary of the method: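 CEM-SS cells (2×10^4/well) were infected with HIV-1 RF at an MOI giving 90% cell death by day 6. Compounds, in half-log dilutions with ≥2 replicate wells, were added at seeding before infection. On day 6, XTT/phenazine methosulfate was added for 4 h and read at A450. EC50 is the concentration restoring formazan to 50% of uninfected, compound-free cells.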

[3] = Cytotoxicity against human CEM-SS cells by XTT assay; format: cell-based
Summary of the method: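 Uninfected CEM-SS cells (2×10^4/well) were exposed for 6 days to half-log compound dilutions (≥2 replicate wells) added at seeding. Viability was read by XTT formazan (4 h, A450). CC50 was derived from the drop in formazan versus uninfected, compound-free cells.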

[4] = Metabolic stability in human hepatocytes assessed as extraction ratio after 4 hrs; format: ADME, cell-based, Hepatocyte
[5] = Metabolic stability in human liver microsomes assessed as extraction ratio after 4 hrs in presence of NADPH; format: ADME, Microsome
[6] = Mutagenic activity in Salmonella Typhimurium TA100 by Biolum Ames test; format: toxicity; conditions: salmonella enterica subsp. enterica serovar typhimurium
[7] = Mutagenic activity in Salmonella Typhimurium TA98 by Biolum Ames test; format: toxicity; conditions: salmonella enterica subsp. enterica serovar typhimurium
[8] = Mutagenic activity in Salmonella Typhimurium TA100 by Biolum Ames test in presence of metabolizing enzyme; format: toxicity; conditions: salmonella enterica subsp. enterica serovar typhimurium
[9] = Mutagenic activity in Salmonella Typhimurium TA98 by Biolum Ames test in presence of metabolizing enzyme; format: toxicity; conditions: salmonella enterica subsp. enterica serovar typhimurium

Chain of Human immunodeficiency virus type 1 integrase (Q7ZJM1 whole entry): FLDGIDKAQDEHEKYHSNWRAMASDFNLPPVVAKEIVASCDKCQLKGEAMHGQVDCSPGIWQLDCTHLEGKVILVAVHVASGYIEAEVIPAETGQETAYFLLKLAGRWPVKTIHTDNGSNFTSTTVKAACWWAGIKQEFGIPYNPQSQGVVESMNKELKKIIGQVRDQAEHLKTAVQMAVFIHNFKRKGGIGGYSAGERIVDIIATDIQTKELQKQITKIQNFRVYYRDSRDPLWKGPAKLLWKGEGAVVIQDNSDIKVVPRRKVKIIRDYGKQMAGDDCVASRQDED

| Compound | IC50 [1] | EC50 [2] | CC50 [3] | hepatic extraction ratio at 4 h [4] | hepatic extraction ratio at 4 h [5] | Activity [6] | Activity [7] | Activity [8] | Activity [9] |
| --- | --- | --- | --- | --- | --- | --- | --- | --- | --- |
| O=C(O)c1cc2ccn(Cc3cccc(Cl)c3Cl)c2cn1 | 5.42 µM | – | – | – | – | – | – | – | – |
| O=C(NO)c1cc2ccn(Cc3cccc(Cl)c3Cl)c2cn1 | 0.442 µM | 0.035 µM | > 320 µM | – | – | – | – | – | – |
| CC(C)N(O)C(=O)c1cc2ccn(Cc3ccc(F)cc3)c2cn1 | 8 µM | 3.5 µM | 36 µM | 0.93 | – | – | – | – | – |
| O=C(NO)c1cc2ccn(Cc3cccc(Cl)c3F)c2cn1 | 0.102 µM | 0.008 µM | > 320 µM | – | – | – | – | – | – |
| O=C(NO)c1cc2ccn(Cc3c(F)ccc(Cl)c3F)c2cn1 | 0.131 µM | 0.007 µM | > 1 µM | – | – | – | – | – | – |
| O=C(O)c1cc2ccn(Cc3cc(Cl)cs3)c2cn1 | 3.2 µM | – | – | – | – | – | – | – | – |
| O=C(NO)c1cc2ccn(Cc3cccc(CO)n3)c2cn1 | 5.73 µM | 0.73 µM | > 10 µM | – | – | – | – | – | – |
| CONC(=O)c1cc2ccn(Cc3ccc(F)cc3F)c2cn1 | 0.356 µM | 0.021 µM | > 320 µM | 1 | 0.68 | – | – | – | – |
| O=C(NO)c1cc2ccn(Cc3ccc(F)cc3)c2cn1 | 0.137 µM | 0.009 µM | 159 µM | 0.92 | – | – | – | – | – |
| N#Cc1cc(F)ccc1Cn1ccc2cc(C(=O)NO)ncc21 | 0.812 µM | 0.12 µM | > 10 µM | – | – | – | – | – | – |
| N#Cc1ccc(Cn2ccc3cc(C(=O)NO)ncc32)cc1 | > 10 µM | 1.2 µM | > 10 µM | – | – | – | – | – | – |
| NC(=O)c1cc(F)ccc1Cn1ccc2cc(C(=O)NO)ncc21 | 1.3 µM | 0.055 µM | > 10 µM | – | – | – | – | – | – |
| O=C(c1cc2ccn(Cc3ccc(F)cc3)c2cn1)N(O)Cc1ccccc1 | 23 µM | 0.33 µM | > 320 µM | 1 | – | – | – | – | – |
| CN(O)C(=O)c1cc2ccn(Cc3ccc(F)cc3)c2cn1 | 0.25 µM | – | 200 µM | – | – | – | – | – | – |
| O=C(O)c1cc2ccn(Cc3ccccc3F)c2cn1 | > 50 µM | – | – | – | – | – | – | – | – |
| O=C(O)c1cc2ccn(Cc3ccc(F)cc3F)c2cn1 | 3.5 µM | – | – | – | – | – | – | – | – |

| Compound | IC50 [1] | EC50 [2] | CC50 [3] | hepatic extraction ratio at 4 h [4] | hepatic extraction ratio at 4 h [5] | Activity [6] | Activity [7] | Activity [8] | Activity [9] |
| --- | --- | --- | --- | --- | --- | --- | --- | --- | --- |
| NC(=O)c1cccc(Cn2ccc3cc(C(=O)NO)ncc32)c1 | 1.72 µM | 0.53 µM | > 10 µM | – | – | – | – | – | – |
| O=C(O)c1cc2ccn(Cc3cccc(Cl)c3F)c2cn1 | 0.95 µM | – | – | – | – | – | – | – | – |
| O=C(O)c1cc2ccn(Cc3c(F)cc(Cl)cc3F)c2cn1 | 1.19 µM | – | – | – | – | – | – | – | – |
| O=C(O)c1cc2ccn(Cc3ccc(F)c(F)c3F)c2cn1 | 3.69 µM | – | – | – | – | – | – | – | – |
| CON(C)C(=O)c1cc2ccn(Cc3ccc(F)cc3F)c2cn1 | > 50 µM | > 10 µM | > 10 µM | 1 | 1 | – | – | – | – |
| NC(=O)c1cc(Cn2ccc3cc(C(=O)NO)ncc32)ccc1F | 0.608 µM | 0.058 µM | > 10 µM | – | – | – | – | – | – |
| O=C(NO)c1cc2ccn(Cc3ccc(F)cc3F)c2cn1 | 0.084 µM | 0.008 µM | > 320 µM | 0.9 | < 0.26 | Active | Active | Active | Active |
| O=C(NO)c1cc2ccn(Cc3ccccn3)c2cn1 | 0.779 µM | 0.088 µM | > 10 µM | – | – | – | – | – | – |
| CCCN(O)C(=O)c1cc2ccn(Cc3ccc(F)cc3)c2cn1 | 0.618 µM | 0.35 µM | 26 µM | 0.96 | – | – | – | – | – |
| CC(C)CN(O)C(=O)c1cc2ccn(Cc3ccc(F)cc3)c2cn1 | 1.7 µM | 1.4 µM | 102 µM | 0.95 | – | – | – | – | – |
| CN(O)C(=O)c1cc2ccn(Cc3ccc(F)cc3F)c2cn1 | 0.25 µM | 0.032 µM | 135 µM | 1 | < 0.36 | Not Active | Not Active | Not Active | Not Active |
| O=C(c1cc2ccn(Cc3ccc(F)cc3)c2cn1)N(O)CCCO | 0.804 µM | 0.3 µM | 77 µM | 0.95 | – | – | – | – | – |
| O=C(NO)c1cc2ccn(Cc3ccc(Cl)s3)c2cn1 | 0.387 µM | 0.02 µM | > 10 µM | – | – | – | – | – | – |
| O=C(O)c1cc2ccn(Cc3ccc(F)cc3)c2cn1 | 7.35 µM | – | – | – | – | – | – | – | – |
| NC(=O)c1ccc(Cn2ccc3cc(C(=O)NO)ncc32)cc1 | > 10 µM | > 10 µM | > 10 µM | – | – | – | – | – | – |
| N#Cc1cccc(Cn2ccc3cc(C(=O)NO)ncc32)c1 | 1.62 µM | 0.5 µM | > 10 µM | – | – | – | – | – | – |
